The source made the active and inactive calls. The rule behind the calls is not given here.
Assays:
[1] = test system: Human immunodeficiency virus 1; assay: Antiviral activity against Human immunodeficiency virus 1 NL4-3 infected in human MT4 cells measured on day 3 post infection by Nano-Glo luciferase reporter gene assay; format: functional, organism-based; conditions: Human immunodeficiency virus 1, NL4-3, MT4, 72 h
In short: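 HIV-1 NL4-3 Nanoluc-sec reporter virus at 50 TCID50/well infects MT4 cells (1 × 10⁵ cells/mL) in the presence of graded compound concentrations. On day 3 post-infection, supernatant is assayed for secreted NanoLuc luciferase.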

MT4 = assay: Cytotoxicity against human MT4 cells after 3 days by CytoTox-Glo assay; format: cell-based; conditions: mt4, 72 h
In short: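 MT4 cells cultured for 3 days with various compound concentrations. Cytotoxicity is read by CytoTox-Glo following the manufacturer's protocol. CC50 = concentration causing 50% reduction of cell viability.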

[2] = Selectivity index, ratio of CC50 for human MT4 cells to EC50 for Human immunodeficiency virus 1 NL4-3 infected in human MT4 cells; format: toxicity, cell-based; conditions: read-out: Ratio CC50/EC50
In short: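 SI = CC50/EC50. CC50 is from a 3-day CytoTox-Glo assay on MT4 cells. EC50 is from MT4 cells infected with 50 TCID50/well NL4-3 Nanoluc-sec and given graded compound, with supernatant luciferase read on day 3 as 50% reduction.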

[3] = test system: Human immunodeficiency virus 1; assay: Potency index, ratio AZT EC50 to test compound EC50 for Human immunodeficiency virus 1 NL4-3 infected in human MT4 cells; format: functional
[4] = test system: Human immunodeficiency virus 1; assay: Reactivation of latent HIV1 infected in human U1 cells assessed as increase in p24 production after 72 hrs by ELISA; format: functional, organism-based; conditions: Human immunodeficiency virus 1, U1, 72 h
In short: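 Latently infected U1 cells (2×10⁵ cells/mL) incubated with various compound concentrations at 37 °C for 72 h. Culture supernatant p24 is measured by ELISA. EC50 = concentration activating p24 production by 50%, fitted by non-linear regression.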

[5] = Cytotoxicity against human U937 cells after 3 days by CytoTox-Glo assay; format: cell-based, U-937
In short: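 U937 cytotoxicity is run by the same method as for MT4: 3-day culture with various compound concentrations, CytoTox-Glo read-out, and CC50 taken as 50% reduction of viability.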

[6] = test system: Human immunodeficiency virus 1; assay: Reactivation of latent HIV1 infected in human J-Lat A2 cells assessed as increase in GFP expression at 10 to 50 nM after 72 hrs by flow cytometric method; format: functional, organism-based
In short: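 J-Lat (A2) cells (1×10⁶ cells/well) incubated with various concentrations of latency reversing agents at 37 °C for 72 h. GFP-expressing cells are quantified by flow cytometry.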

CC(=O)O[C@H]1C(C)=C[C@]23C(=O)[C@@H](C=C(C)[C@@H](OC(=O)c4ccccc4)[C@]12O)[C@H]1[C@@H](C[C@H]3C)C1(C)C
EC50 [1]: 367 nM | CC50 (MT4): > 8.4 µM | selectivity ratio [2]: > 23

CC1=C[C@]23C(=O)[C@@H](C=C(CO)[C@@H](O)[C@]2(O)[C@H]1OC(=O)c1ccc2ccccc2c1)[C@H]1[C@@H](C[C@H]3C)C1(C)C
EC50 [1]: 1.3 nM | CC50 (MT4): > 8 µM | selectivity ratio [2]: > 6150 | Ratio EC50 [3]: 10 | EC50 [4]: 2.4 nM | CC50 at 72 h [5]: > 20 µM | Activity [6]: Active

C/C=C(\C)C(=O)O[C@H]1C(C)=C[C@]23C(=O)[C@@H](C=C(C)[C@@H](O)[C@]12O)[C@H]1[C@@H](C[C@H]3C)C1(C)C
EC50 [1]: 209 nM | selectivity ratio [2]: > 46

CC1=C[C@]23C(=O)[C@@H](C=C(CO)[C@@H](O)[C@]2(O)[C@H]1O)[C@H]1[C@@H](C[C@H]3C)C1(C)C [INGENOL]
EC50 [1]: > 11500 nM | CC50 (MT4): > 11.5 µM | selectivity ratio [2]: > 10

CC(=O)OCC1=C[C@@H]2C(=O)[C@]3(C=C(C)[C@H](O)[C@@]3(O)[C@@H]1O)[C@H](C)C[C@@H]1[C@H]2C1(C)C
EC50 [1]: 1080 nM | CC50 (MT4): > 10.3 µM | selectivity ratio [2]: > 10

CC1=C[C@@H]2C(=O)[C@]3(C=C(C)[C@H](OC(=O)c4ccccc4)[C@@]3(O)[C@@H]1O)[C@H](C)C[C@@H]1[C@H]2C1(C)C
EC50 [1]: 30.5 nM | CC50 (MT4): > 9.2 µM | selectivity ratio [2]: > 302

CC1=C[C@@H]2C(=O)[C@]3(C=C(C)[C@H](O)[C@@]3(O)[C@@H]1OC(=O)c1ccc3ccccc3c1)[C@H](C)C[C@@H]1[C@H]2C1(C)C
EC50 [1]: 15.5 nM | CC50 (MT4): > 8.2 µM | selectivity ratio [2]: > 179

CC1=C[C@@H]2C(=O)[C@]3(C=C(C)[C@H](O)[C@@]3(O)[C@@H]1O)[C@H](C)C[C@@H]1[C@H]2C1(C)C
EC50 [1]: > 12000 nM | CC50 (MT4): > 12 µM | selectivity ratio [2]: > 10

C/C=C(/C)C(=O)O[C@H]1C(C)=C[C@]23C(=O)[C@@H](C=C(C)[C@@H](O)[C@]12O)[C@H]1[C@@H](C[C@H]3C)C1(C)C
EC50 [1]: 426 nM | CC50 (MT4): > 9.7 µM | selectivity ratio [2]: > 22.8

C/C=C(/C)C(=O)O[C@H]1C(C)=C[C@]23C(=O)[C@@H](C=C(CO)[C@@H](O)[C@]12O)[C@H]1[C@@H](C[C@H]3C)C1(C)C [INGENOL MEBUTATE]
EC50 [1]: 4.5 nM | CC50 (MT4): > 9.3 µM | selectivity ratio [2]: > 2070 | EC50 [4]: 4.2 nM | Activity [6]: Active

Cc1cn([C@H]2C[C@H](N=[N+]=[N-])[C@@H](CO)O2)c(=O)[nH]c1=O [ZIDOVUDINE]
CC50 (MT4): > 0.4 µM

CC1=C[C@@H]2C(=O)[C@]3(C=C(C)[C@H](O)[C@@]3(O)[C@@H]1OC(=O)/C=C/c1ccccc1)[C@H](C)C[C@@H]1[C@H]2C1(C)C
EC50 [1]: 396 nM | CC50 (MT4): > 8.7 µM | selectivity ratio [2]: > 22

COc1ccc(C(=O)O[C@H]2C(C)=C[C@]34C(=O)[C@@H](C=C(C)[C@@H](O)[C@]23O)[C@H]2[C@@H](C[C@H]4C)C2(C)C)cc1
EC50 [1]: 134 nM | CC50 (MT4): > 8.6 µM | selectivity ratio [2]: > 64

C/C=C/C(=O)O[C@@H]1C(C)=C[C@@H]2C(=O)[C@]3(C=C(C)[C@H](O)[C@@]13O)[C@H](C)C[C@@H]1[C@H]2C1(C)C
EC50 [1]: 630 nM | CC50 (MT4): > 10 µM | selectivity ratio [2]: > 16

CCCCCCCCCCCC(=O)O[C@@]12C[C@@H](C)[C@]34C=C(C)[C@H](O)[C@@]3(O)[C@H](O)C(CO)=C[C@H](C4=O)[C@@H]1C2(C)C
EC50 [1]: 33.7 nM | CC50 (MT4): > 9.2 µM | selectivity ratio [2]: > 273

CCCCCCCC(=O)O[C@H]1C(C)=C[C@]23C(=O)[C@@H](C=C(C)[C@@H](O)[C@]12O)[C@H]1[C@@H](C[C@H]3C)C1(C)C
EC50 [1]: 145 nM | CC50 (MT4): > 8.7 µM | selectivity ratio [2]: > 59.9

CC1=C[C@@H]2C(=O)[C@]3(C=C(C)[C@H](OC(=O)c4ccc5ccccc5c4)[C@@]3(O)[C@@H]1O)[C@H](C)C[C@@H]1[C@H]2C1(C)C
EC50 [1]: 15.1 nM | CC50 (MT4): > 8.2 µM | selectivity ratio [2]: > 543

C/C=C/C(=O)O[C@H]1C(C)=C[C@]23C(=O)[C@@H](C=C(C)[C@@H](O)[C@]12O)[C@H]1[C@@H](C[C@H]3C)C1(C)C
EC50 [1]: 600 nM | CC50 (MT4): > 10 µM | selectivity ratio [2]: > 17

CCCCCCCCCCCC(=O)O[C@@]12C[C@@H](C)[C@]34C=C(C)[C@H](OC(=O)C(C)C(C)C)[C@@]3(O)[C@H](O)C(CO)=C[C@H](C4=O)[C@@H]1C2(C)C (some centres undefined)
EC50 [1]: 0.8 nM | CC50 (MT4): > 6.2 µM | selectivity ratio [2]: > 7500

CC1=C[C@@H]2C(=O)[C@]3(C=C(C)[C@H](O)[C@@]3(O)[C@@H]1OC(=O)c1ccccc1)[C@H](C)C[C@@H]1[C@H]2C1(C)C
EC50 [1]: 42.6 nM | CC50 (MT4): > 9.2 µM | selectivity ratio [2]: > 216

CC1=C[C@@H]2C(=O)[C@]3(C=C(C)[C@H](OC(=O)/C=C/c4ccccc4)[C@@]3(O)[C@@H]1O)[C@H](C)C[C@@H]1[C@H]2C1(C)C
EC50 [1]: 188 nM | CC50 (MT4): > 8.7 µM | selectivity ratio [2]: > 45

COc1ccc(C(=O)O[C@@H]2C(C)=C[C@@H]3C(=O)[C@]4(C=C(C)[C@H](O)[C@@]24O)[C@H](C)C[C@@H]2[C@H]3C2(C)C)cc1
EC50 [1]: 434 nM | CC50 (MT4): > 8.6 µM | selectivity ratio [2]: > 20
